# ChEMBL document CHEMBL3085691, “Discovery of tryptanthrin derivatives as potent inhibitors of indoleamine 2,3-dioxygenase with therapeutic activity in Lewis lung cancer (LLC) tumor-bearing mice” (J Med Chem, 2013)
# The source made the active and inactive calls. The calls are words filed in the database; no cut-off is given here.
# How the values were obtained:
# [1] = target: T1, Indoleamine 2,3-dioxygenase 1 (Homo sapiens, UniProt P14902); assay: Uncompetitive inhibition of human recombinant IDO1 using L-tryptophan as substrate
# Outline: (§1)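 Reversibility and inhibition mode taken from kinetic graphical plots of recombinant human IDO-1 activity. The enzyme assay used a methylene blue/ascorbate regeneration system. Ki derived by plotting [S]/V against inhibitor concentration.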
# Target sequence in this assay (P14902 whole entry): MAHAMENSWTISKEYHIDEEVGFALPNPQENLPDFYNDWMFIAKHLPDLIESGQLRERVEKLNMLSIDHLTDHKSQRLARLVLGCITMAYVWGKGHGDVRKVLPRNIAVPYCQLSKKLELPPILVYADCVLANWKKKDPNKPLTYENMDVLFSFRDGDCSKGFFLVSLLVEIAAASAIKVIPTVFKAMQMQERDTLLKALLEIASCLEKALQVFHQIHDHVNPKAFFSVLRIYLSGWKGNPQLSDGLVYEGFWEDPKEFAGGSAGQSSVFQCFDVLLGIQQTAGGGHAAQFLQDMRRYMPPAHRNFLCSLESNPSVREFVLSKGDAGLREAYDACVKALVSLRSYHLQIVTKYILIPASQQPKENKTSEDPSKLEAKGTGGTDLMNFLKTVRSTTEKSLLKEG
# [2] = DPPH radical scavenging activity assessed as reducing ability at 5 to 160 uM after 30 mins by spectrophotometry; details: 0.5 h
# [3] = target: T1, Indoleamine 2,3-dioxygenase 1; assay: Inhibition of human IDO1 expressed in HEK293 cells assessed as kynurenine release after 5 hrs by spectrophotometry; type: cell-based
# [4] = target: T1, Indoleamine 2,3-dioxygenase 1; assay: Inhibition of human recombinant IDO1 using L-tryptophan as substrate
# Target sequence in this assay (P14902 whole entry): as above
# [5] = target: T1, Indoleamine 2,3-dioxygenase 1; assay: Mixed competitive inhibition of human recombinant IDO1 using L-tryptophan as substrate; outline: as §1
# Target sequence in this assay (P14902 whole entry): as above
# [6] = target: T1, Indoleamine 2,3-dioxygenase 1; assay: Competitive inhibition of human recombinant IDO1 using L-tryptophan as substrate
# Target sequence in this assay (P14902 whole entry, looked up): as the sequence (P14902 whole entry) above
# [7] = DPPH radical scavenging activity assessed as reducing ability at […] after 30 mins by spectrophotometry; type: physicochemical; details: 0.5 h
# Outline: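 Tryptanthrins at 5, 10, 20, 40, 80 or 160 μM in DMSO (100 μL) mixed with 100 μL DPPH radical (100 μM in ethanol, acetate-buffered pH 5.5). Absorbance at 517 nm read after 30 min gentle shaking in the dark. Ascorbic acid as reference. Triplicates.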
# [8] = target: T1, Indoleamine 2,3-dioxygenase 1; assay: Binding affinity to human IDO1 by SPR assay
# Outline: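 SPR at 25 °C on purified human IDO-1 immobilized on a CM5 sensor chip, compound injected at a series of concentrations. Running buffer PBS with 0.1% dodecylmaltoside, 0.05 mM EDTA and 5% DMSO, pH 7.4. KD taken as the equilibrium dissociation constant from instrument evaluation.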
# Target sequence in this assay (P14902 whole entry): as above
# Mus musculus [9] = assay: Reduction of Foxp3 expression in nucleus of C57BL/6 mouse tumor allografted with mouse LLC cells at 200 mg/kg, po qd after 14 days by immunohistochemical analysis
# Mus musculus [10] = assay: Upregulation of IDO1 expression in cytoplasm of C57BL/6 mouse tumor allografted with mouse LLC cells at 200 mg/kg, po qd after 14 days by immunohistochemical analysis; type: functional, organism-based; design: dose 200 mg/kg
# Outline: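 LLC allografts in C57BL/6 mice, sc at 2 × 10^6 cells. Oral dosing once daily at 200 mg/kg or 0.5% CMC vehicle from 5 mm tumor diameter for 14 days. Tumors and TDLNs cut into 5 μm sections with heat antigen retrieval. Rabbit Foxp3 Ab (1/100) or mouse IDO-1 Ab (1/50) applied 1 h, then Alexa Fluor secondary 30 min. Nuclei counterstained; imaged at ×200.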
# [11] = test system: Lewis lung carcinoma cell line; assay: Antitumor activity against mouse LLC cells allografted in C57BL/6 mouse assessed as reduction in tumor volume at 200 mg/kg, po qd after 14 days; type: functional; details: 336 h, read-out: TGI
# Mus musculus [12] = assay: In vivo inhibition of IDO1 in C57BL/6 mouse allografted with mouse LLC cells assessed as kynurenine to tryptophan ratio in plasma at 200 mg/kg, po qd after 14 days by HPLC analysis relative to control; type: functional, organism-based; design: dose 200 mg/kg
# Outline: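 C57BL/6 mice, 8 weeks old, given 2 × 10^6 LLC cells sc in right forelimb and randomized to three groups. Oral dosing once daily from 5 mm tumor diameter with 0.5% CMC vehicle or 200 mg/kg. Plasma taken after 14 days. Trp and Kyn measured by HPLC and Kyn/Trp ratio calculated, n = 9−10. One-way ANOVA against vehicle.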
SMILES,IC50 [1],Ki [1],Activity [2],IC50 [3],further results
O=C1c2cc([N+](=O)[O-])ccc2-n2c1nc1ccccc1c2=O,0.103 µM,0.054 µM,Not Active,–,–
O=C1c2ccc(Cl)cc2-n2c1nc1ccccc1c2=O,74.4 µM,49.4 µM,–,0.183 µM,–
O=C1c2cc(F)ccc2N[C@H]2[C@H](O)c3ccccc3N12,–,–,–,–,IC50 [4]: 451 µM
O=C1c2ccccc2-n2c1nc1ccccc1c2=O [TRYPTANTHRIN],–,–,Not Active,0.0537 µM,IC50 [5]: 7.15 µM; Ki [5]: 4.81 µM
O=C1c2cc(Cn3cc(-c4ccccc4)nn3)ccc2-n2c1nc1ccc(F)cc1c2=O,–,–,–,–,inhibition [3]: inactive; inhibition [6]: inactive
O=C1O[C@H]([C@@H](O)CO)C(O)=C1O [ASCORBIC ACID],–,–,–,–,Activity [7]: Active
Cc1ccc2c(c1)C(=O)c1nc3ccccc3c(=O)n1-2,–,–,–,–,IC50 [5]: 121 µM; Ki [5]: 219 µM
O=C1c2c(Cl)cccc2-n2c1nc1ccccc1c2=O,8.19 µM,9.65 µM,Not Active,0.0271 µM,–
O=C1c2ccccc2N[C@H]2[C@H](O)c3cc(F)ccc3N12,6.21 µM,4.54 µM,–,0.0243 µM,–
O=C1c2cc(F)ccc2-n2c1nc1ccc(F)cc1c2=O,2.72 µM,5.48 µM,–,0.466 µM,–
O=C1c2cc(Br)ccc2-n2c1nc1ccccc1c2=O,0.574 µM,0.389 µM,Not Active,0.0539 µM,–
O=C1c2ccccc2N[C@H]2[C@H](O)c3ccccc3N12,16 µM,8.58 µM,–,0.779 µM,–
O=C1c2cc(F)ccc2-n2c1nc1ccccc1c2=O,0.534 µM,0.161 µM,Not Active,0.023 µM,Kd [8]: 46.8 µM; Activity (Mus musculus [9]): Active; Activity (Mus musculus [10]): Active; inhibition in vivo at 200 mg/kg [11]: 62%; inhibition (Mus musculus [12]): Active
O=C1c2ccccc2-n2c1nc1ccc(F)cc1c2=O,–,–,–,–,IC50 [4]: 864 µM
